Test results reported in publication PMC8245912 (Acta Pharmaceutica Sinica. B, 2020).
Like-named read-outs stand apart in the source and are kept apart here. Peptide text beside a SMILES is read from it. * marks the point of attachment. Cbz = O=C(OCc1ccccc1)*

Tests used:
[1] = tested on: MCF-7 (breast cancer) cells; assay: CCK-8 antiproliferative assay, MCF-7; type: cell-based; settings: Homo sapiens, MCF7, read-out: IC50 MCF-7
MDM2‒P53 = MDM2‒P53 (Homo sapiens, UniProt Q00987); assay: fluorescence polarization; type: binding; settings: for Ki: MDM2‒P53 Ki, FP binding assay, Table 1
A549 (lung cancer) cells = assay: CCK-8 antiproliferative assay, A549; type: cell-based; settings: Homo sapiens
[2] = tested on: HCT116 (colon cancer) cells; assay: CCK-8 antiproliferative assay, HCT116; type: cell-based; settings: Homo sapiens, HCT-116, read-out: IC50 HCT116
[3] = tested on: HepG2 (liver cancer) cells; assay: CCK-8 antiproliferative assay, HepG2; type: cell-based; settings: Homo sapiens, HepG2, read-out: IC50 HepG2
P53 = assay: Western blotting of P53 expression in A549 cells; type: cell-based, human
HCT116 (P53+) cells = assay: CCK-8 assay, P53-wild HCT116; type: cell-based; settings: Homo sapiens, HCT-116, read-out: IC50 HCT116 (P53+)
A549 cells = assay: apoptosis assay, flow cytometry with Annexin V/PI double staining; type: cell-based, human; settings: for apoptosis: 5.0 μmol/L, 24 h treatment
MDM2 = MDM2 (Homo sapiens, UniProt Q00987); assay: Western blotting of MDM2 degradation in A549 cells; type: cell-based; settings: for MDM2 degradation (result in words): Western blotting, Fig. 2B
HCT116 (P53‒) cells = assay: CCK-8 assay, P53-deleted HCT116; type: cell-based; settings: Homo sapiens, HCT-116, read-out: IC50 HCT116 (P53‒)
Caco-2 cells = type: in vitro ADME
A549 xenograft = assay: in vivo A549 xenograft assay; design: species or system mouse; settings: A549 xenograft nude mice, intraperitoneal 20 mg/kg twice-daily, 21 days
Method in brief: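 Female BALB/c nude mice (6–7 weeks, 18–20 g) received 5.0 × 10^6 A549 cells subcutaneously in the flank. At mean tumour volume 100 mm3 they were randomised, 5 per group. Intraperitoneal dosing ran twice daily for 21 days; vehicle was normal saline. Calipers measured tumours every three days: V = A×B²/2, TGI = (1 − Vtreat/Vcontrol) × 100. Analysis used mean ± SEM and one-way ANOVA.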

[4] = A549, 72 h, read-out: IC50 A549

Structure (SMILES): CCOc1cc(C(C)(C)C)ccc1C1=N[C@@H](c2ccc(Cl)cc2)[C@@H](c2ccc(Cl)cc2)N1C(=O)N1CCN(C(=O)CCCCCCCC(=O)N2CCN(C(=O)N3C(c4ccc(C(C)(C)C)cc4OCC)=N[C@@H](c4ccc(Cl)cc4)[C@H]3c3ccc(Cl)cc3)CC2)CC1 (relative stereo) [Compound 10b, 1,9-Bis(4-(2-(4-(tert-butyl)-2-ethoxyphenyl)-cis-4,5-bis(4-chlorophenyl)-4,5-dihydro-1H-imidazole-1-carbonyl)piperazin-1-yl) nonane-1,9-dione]
- IC50 [1]: 6.3 ± 1.1 µM
- Ki (MDM2‒P53): 1.6 ± 0.96 µM
- IC50 (A549 (lung cancer) cells; [4]): 6.3 ± 1.2 µM
- IC50 [2]: 5.7 ± 1.3 µM
- IC50 [3]: 3.8 µM

Structure (SMILES): CCOc1cc(C(C)(C)C)ccc1C1=N[C@@H](c2ccc(Cl)cc2)[C@@H](c2ccc(Cl)cc2)N1C(=O)N1CCN(CC(=O)NCCOCCOCCOCCNC(=O)CN2CCN(C(=O)N3C(c4ccc(C(C)(C)C)cc4OCC)=N[C@@H](c4ccc(Cl)cc4)[C@H]3c3ccc(Cl)cc3)CC2=O)C(=O)C1 (relative stereo) [Compound 11a, N,N′-(((Oxybis(ethane-2,1-diyl))bis(oxy))bis(ethane-2,1-diyl))bis(2-(4-(2-(4-(tert-butyl)-2-ethoxyphenyl)-cis-4,5-bis(4-chlorophenyl)-4,5-dihydro-1H-imidazole-1-carbonyl)-2-oxopiperazin-1-yl)acetamide)]
- P53 protein expression (result in words) (P53): increased the P53 protein expression
- IC50 (HCT116 (P53+) cells): 1.9 ± 0.67 µM
- IC50 [1]: 2.9 ± 0.6 µM
- fold more potent MDM2‒P53 competitive binding than positive control 1 (MDM2‒P53; ratio of Ki vs compound 1): ~1.5 fold
- apoptosis in combination with MG132 (A549 cells; A549 cells, 5.0 μmol/L compound + MG132 0.2 μmol/L): 15.81%
- apoptosis (A549 cells; A549 cells): 23.49%
- IC50 (A549 (lung cancer) cells; [4]): 1 ± 0.1 µM
- IC50 (A549 (lung cancer) cells; A549, read-out: IC50 A549): 1.4 ± 0.31 µM
- MDM2 degradation (MDM2; 2 μmol/L, 24 h): > 95%
- MDM2 degradation rescue by proteasome inhibitor MG132 (result in words) (MDM2; Fig. 4F): MG132 blocked the MDM2 degradation
- MDM2 degradation (result in words) (MDM2): dose-dependently induced MDM2 protein cleavage
- time at which depletion of MDM2 was observed (MDM2; time course degradation, Fig. 4D): ≤ 2 h
- IC50 [2]: 1.9 ± 0.11 µM
- IC50 (HCT116 (P53‒) cells): > 50 µM
- cellular permeability (result in words) (Caco-2 cells): low permeability
- IC50 [3]: 3.3 ± 0.31 µM

Structure (SMILES): CCOc1cc(C(C)(C)C)ccc1C1=N[C@@H](c2ccc(Cl)cc2)[C@@H](c2ccc(Cl)cc2)N1C(=O)N1CCN(CC(=O)NCCOCCOCCNC(=O)CN2CCN(C(=O)N3C(c4ccc(C(C)(C)C)cc4OCC)=N[C@@H](c4ccc(Cl)cc4)[C@H]3c3ccc(Cl)cc3)CC2=O)C(=O)C1 (relative stereo) [Compound 11b, N,N′-((Ethane-1,2-diylbis(oxy))bis(ethane-2,1-diyl))bis(2-(4-(2-(4-(tert-butyl)-2-ethoxyphenyl)-cis-4,5-bis(4-chlorophenyl)-4,5-dihydro-1H-imidazole-1-carbonyl)-2-oxopiperazin-1-yl)acetamide)]
- IC50 [1]: 4.9 ± 0.2 µM
- Ki (MDM2‒P53): 1.8 ± 0.94 µM
- IC50 (A549 (lung cancer) cells; [4]): 6.6 ± 1 µM
- IC50 [2]: 3.9 ± 1.6 µM
- IC50 [3]: 7.3 ± 0.52 µM

Structure (SMILES): CCOc1cc(C(C)(C)C)ccc1C1=N[C@@H](c2ccc(Cl)cc2)[C@@H](c2ccc(Cl)cc2)N1C(=O)N1CCN(C(=O)COCCOCC(=O)N2CCN(C(=O)N3C(c4ccc(C(C)(C)C)cc4OCC)=N[C@@H](c4ccc(Cl)cc4)[C@H]3c3ccc(Cl)cc3)CC2)CC1 (relative stereo) [Compound 10e, 2,2′-(Ethane-1,2-diylbis(oxy)) bis(1-(4-(2-(4-(tert-butyl)-2-ethoxyphenyl)-cis-4,5-bis(4-chlorophenyl)-4,5-dihydro-1H-imidazole-1-carbonyl)piperazin-1-yl)ethan-1-one)]
- IC50 [1]: 7.4 ± 0.51 µM
- Ki (MDM2‒P53): 1.5 ± 0.82 µM
- IC50 (A549 (lung cancer) cells; [4]): 6.6 ± 1 µM
- IC50 [2]: 3.9 ± 0.7 µM
- IC50 [3]: 4.6 ± 0.8 µM

Structure (SMILES): CC(C)C[C@@H](C=O)NC(=O)[C@H](CC(C)C)NC(=O)[C@H](CC(C)C)NC(=O)OCc1ccccc1 [MG132, reference compound] (Cbz-Leu-Leu-Leu-aldehyde)
- toxic effect on A549 cells (result in words) (A549 cells; 0.2 μmol/L, incubation for 24 h): no toxic effect

Structure (SMILES): CCOc1cc(C(C)(C)C)ccc1C1=N[C@@H](c2ccc(Cl)cc2)[C@@H](c2ccc(Cl)cc2)N1C(=O)N1CCN(C(=O)COCCOCCOCC(=O)N2CCN(C(=O)N3C(c4ccc(C(C)(C)C)cc4OCC)=N[C@@H](c4ccc(Cl)cc4)[C@H]3c3ccc(Cl)cc3)CC2)CC1 (relative stereo) [Compound 10f, 2,2′-((Oxybis(ethane-2,1-diyl))bis(oxy))bis(1-(4-(2-(4-(tert-butyl)-2-ethoxyphenyl)-cis-4,5-bis(4-chlorophenyl)-4,5-dihydro-1H-imidazole-1-carbonyl)piperazin-1-yl)ethan-1-one)]
- P53 protein expression (result in words) (P53): increased the P53 protein expression
- IC50 [1]: 4.7 ± 0.81 µM
- Ki (MDM2‒P53): 0.22 ± 0.07 µM
- IC50 (A549 (lung cancer) cells; [4]): 1.3 µM
- MDM2 degradation (result in words) (MDM2): dose-dependently induced MDM2 protein cleavage
- IC50 [2]: 1.3 ± 0.1 µM
- IC50 [3]: 1.2 ± 0.2 µM

Structure (SMILES): CCOc1cc(C(C)(C)C)ccc1C1=N[C@@H](c2ccc(Cl)cc2)[C@@H](c2ccc(Cl)cc2)N1C(=O)N1CCN(C(=O)CCCCCC(=O)N2CCN(C(=O)N3C(c4ccc(C(C)(C)C)cc4OCC)=N[C@@H](c4ccc(Cl)cc4)[C@H]3c3ccc(Cl)cc3)CC2)CC1 (relative stereo) [Compound 10a, 1,7-Bis(4-(2-(4-(tert-butyl)-2-ethoxyphenyl)-cis-4,5-bis(4-chlorophenyl)-4,5-dihydro-1H-imidazole-1-carbonyl)piperazin-1-yl) heptane-1,7-dione]
- IC50 [1]: 2.1 µM
- Ki (MDM2‒P53): 0.65 ± 0.17 µM
- IC50 (A549 (lung cancer) cells; [4]): 2.1 ± 0.1 µM
- MDM2 degradation (result in words) (MDM2): no degradation
- IC50 [2]: 2.5 ± 1 µM
- IC50 [3]: 1.5 ± 0.05 µM

Structure (SMILES): COc1ccc(C2=N[C@@H](c3ccc(Cl)cc3)[C@@H](c3ccc(Cl)cc3)N2C(=O)N2CCNC(=O)C2)c(OC(C)C)c1 [Compound 1, Nutlin-3, reference compound]
- IC50 [1]: 9.7 ± 1 µM
- apoptosis (A549 cells; A549 cells): 10.94%
- IC50 (A549 (lung cancer) cells; [4]): 7.9 ± 1.3 µM
- IC50 (A549 (lung cancer) cells; A549, read-out: IC50 A549): 9.9 ± 1.3 µM
- MDM2 degradation (result in words) (MDM2): did not induce the degradation of MDM2
- IC50 [2]: 5 ± 0.9 µM
- tumor growth inhibition (TGI) (A549 xenograft): 47.8%
- IC50 (HCT116 (P53‒) cells): 19 ± 0.91 µM
- IC50 [3]: 8.9 ± 1 µM

Structure (SMILES): CCOc1cc(C(C)(C)C)ccc1C1=N[C@@H](c2ccc(Cl)cc2)[C@@H](c2ccc(Cl)cc2)N1C(=O)N1CCN(CC(=O)NCCOCCNC(=O)CN2CCN(C(=O)N3C(c4ccc(C(C)(C)C)cc4OCC)=N[C@@H](c4ccc(Cl)cc4)[C@H]3c3ccc(Cl)cc3)CC2=O)C(=O)C1 (relative stereo) [Compound 11c, N,N′-(Oxybis(ethane-2,1-diyl))bis(2-(4-(2-(4-(tert-butyl)-2-ethoxyphenyl)-cis-4,5-bis(4-chlorophenyl)-4,5-dihydro-1H-imidazole-1-carbonyl)-2-oxopiperazin-1-yl)acetamide)]
- IC50 [1]: 14 ± 3.7 µM
- Ki (MDM2‒P53): 12 ± 1.9 µM
- IC50 (A549 (lung cancer) cells; [4]): 9.3 ± 1.7 µM
- IC50 [2]: 7.4 ± 2.1 µM
- IC50 [3]: 12 ± 3.7 µM
